Assay results as given in ChEMBL document CHEMBL3244048, “Synthesis and biological activity of potential antimetabolites of L-fucose” (1979).
The source made the active and inactive calls. No cut-off for these calls is given here.

Assays:
P388 [1] = test: Cytotoxicity against mouse P388 cells assessed as growth inhibition at 1x10'-3 M after 72 hrs by Coulter counting analysis relative to control; assay type: functional; settings: P388, 72 h, read-out: GI
Outline: (§1)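 P388 leukemia cells seeded at 1.1 × 10^4 cells/mL in Fischer's medium with 10% horse serum. Compound dissolved in 0.9% NaCl, with or without 3% Me2SO, at ten times final concentration, filter-sterilized, and added at one-tenth volume. Incubation at 37 °C under 5% CO2; cell numbers counted in triplicate by electronic particle counter after 72 h.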

P388 [2] = test: Cytotoxicity against mouse P388 cells assessed as growth inhibition at 5x10'-4 M after 72 hrs by Coulter counting analysis relative to control; assay type: functional; settings: P388, 72 h, read-out: GI; outline: as §1
P388 [3] = test: Cytotoxicity against mouse P388 cells assessed as growth inhibition at 1x10'-4 M after 72 hrs by Coulter counting analysis relative to control; assay type: functional; settings: P388, 72 h, read-out: GI; outline: as §1
P388 [4] = test: Displacement of L-[3H]-fucose from glycoprotein in mouse P388 cells at 10^-4 to 10^-3 M incubated for 2 hrs prior to radioligand addition measured after 30 mins by scintillation spectrometric analysis; assay type: cell-based
Outline: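 P388 cells grown to midlog phase (4 × 10^5 cells/mL) in Fischer's medium plus 10% horse serum, then resuspended in fresh medium at 5 × 10^6 cells/mL. Preincubated 2 h at 37 °C with shaking with compound at 10^-4 or 10^-3 M. L-[3H]fucose and [14C]glucosamine (nonspecific control) then added for 30 min. Stopped with cold 10% TCA; pellets washed, lipid-extracted, hydrolyzed in 0.5 N NaOH at 85 °C; scintillation counting.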

P388 [5] = test: Cytotoxicity against mouse P388 cells assessed as growth inhibition at 1x10'-5 M after 72 hrs by Coulter counting analysis relative to control; assay type: functional; settings: P388, 72 h, read-out: GI; outline: as §1
P388 [6] = test: Cytotoxicity against mouse P388 cells assessed as growth inhibition at 2.5x10'-4 M after 72 hrs by Coulter counting analysis relative to control; assay type: functional; settings: P388, 72 h, read-out: GI; outline: as §1

In the case of `OC1O[C@@H](C(F)F)[C@@H](O)[C@@H](O)[C@@H]1O` (stereo not given in full), the inhibition of growth at 1000 µM (P388 [1]) is reported as 0%, the inhibition of growth at 500 µM (P388 [2]) is reported as 0% and the inhibition of growth at 100 µM (P388 [3]) is reported as 0%. For the same compound, the inhibition (P388 [4]) was “inactive”.

Compound `CCOC[C@@H]1OC(O)[C@@H](O)[C@H](O)[C@@H]1O` (stereo not given in full) has an inhibition of growth at 1000 µM (P388 [1]) of 23%, an inhibition of growth at 500 µM (P388 [2]) of 31% and an inhibition of growth at 100 µM (P388 [3]) of 25%. For the same compound, the inhibition (P388 [4]) was “inactive”.

With `O=C(NC[C@@H]1OC(O)[C@@H](O)[C@H](O)[C@@H]1O)C(F)(F)F` (stereo not given in full) the inhibition of growth at 1000 µM (P388 [1]) was 36%, the inhibition of growth at 100 µM (P388 [3]) was 14% and the inhibition of growth at 10 µM (P388 [5]) was 7%. The inhibition (P388 [4]) was “inactive”.

`CC(=O)NC[C@@H]1OC(O)[C@@H](O)[C@H](O)[C@@H]1O` (stereo not given in full) was tested, and the inhibition of growth at 1000 µM (P388 [1]) was 16%, the inhibition of growth at 100 µM (P388 [3]) was 9% and the inhibition of growth at 10 µM (P388 [5]) was 15%. The inhibition (P388 [4]) was “inactive”.

`OC1O[C@@H](CCl)[C@@H](O)[C@@H](O)[C@@H]1O` (stereo not given in full) was tested, and the inhibition of growth at 1000 µM (P388 [1]) was 15%, the inhibition of growth at 100 µM (P388 [3]) was 10% and the inhibition of growth at 10 µM (P388 [5]) was 10%. For the same compound, the inhibition (P388 [4]) was “inactive”.

Work on `Cc1ccc(S(=O)(=O)OC[C@@H]2OC(O)[C@@H](O)[C@H](O)[C@@H]2O)cc1` (stereo not given in full) yielded an inhibition of growth at 1000 µM (P388 [1]) of 96%, an inhibition of growth at 500 µM (P388 [2]) of 94% and an inhibition of growth at 100 µM (P388 [3]) of 25%. The inhibition of growth at 10 µM (P388 [5]) was 14% and the inhibition (P388 [4]) was “inactive”.

With `CC[C@@H]1OC(O)[C@@H](O)[C@H](O)[C@@H]1O` (stereo not given in full) the inhibition of growth at 1000 µM (P388 [1]) was 2% and the inhibition (P388 [4]) was “inactive”.

In the case of `[N-]=[N+]=NC[C@@H]1OC(O)[C@@H](O)[C@H](O)[C@@H]1O` (stereo not given in full), the inhibition of growth at 1000 µM (P388 [1]) is reported as 20%, the inhibition of growth at 100 µM (P388 [3]) is reported as 12% and the inhibition of growth at 10 µM (P388 [5]) is reported as 7%. For the same compound, the inhibition (P388 [4]) was “inactive”.

`OC1O[C@@H](CBr)[C@@H](O)[C@@H](O)[C@@H]1O` (stereo not given in full) showed an inhibition of growth at 1000 µM (P388 [1]) of 97%, an inhibition of growth at 500 µM (P388 [2]) of 87% and an inhibition of growth at 100 µM (P388 [3]) of 33%. The inhibition (P388 [4]) was “inactive”.

`COC[C@@H]1OC(O)[C@@H](O)[C@H](O)[C@@H]1O` (stereo not given in full) was tested, and the inhibition of growth at 1000 µM (P388 [1]) was 73%, the inhibition of growth at 100 µM (P388 [3]) was 16% and the inhibition of growth at 10 µM (P388 [5]) was 12%. The inhibition (P388 [4]) was “inactive”.

`CS(=O)(=O)OC[C@@H]1OC(O)[C@@H](O)[C@H](O)[C@@H]1O` (stereo not given in full) was tested, and the inhibition of growth at 1000 µM (P388 [1]) was 96%, the inhibition of growth at 500 µM (P388 [2]) was 86% and the inhibition of growth at 100 µM (P388 [3]) was 56%. The inhibition (P388 [4]) was “inactive”.

For `OC1O[C@@H](COCc2ccccc2)[C@@H](O)[C@@H](O)[C@@H]1O` (stereo not given in full), the inhibition of growth at 1000 µM (P388 [1]) was 26%, the inhibition of growth at 500 µM (P388 [2]) was 21% and the inhibition of growth at 100 µM (P388 [3]) was 17%. For the same compound, the inhibition (P388 [4]) was “inactive”.

Work on `O=S(=O)(OC[C@@H]1OC(O)[C@@H](O)[C@H](O)[C@@H]1O)c1ccccc1` (stereo not given in full) yielded an inhibition of growth at 1000 µM (P388 [1]) of 97%, an inhibition of growth at 500 µM (P388 [2]) of 95% and an inhibition of growth at 100 µM (P388 [3]) of 52%. For the same compound, the inhibition (P388 [4]) was “inactive”.

`OC1O[C@@H](CF)[C@@H](O)[C@@H](O)[C@@H]1O` (stereo not given in full) gave an inhibition of growth at 1000 µM (P388 [1]) of 8%, an inhibition of growth at 100 µM (P388 [3]) of 10% and an inhibition of growth at 10 µM (P388 [5]) of 3%. For the same compound, the inhibition (P388 [4]) was “inactive”.

Compound `CC(=O)O[C@@H]1O[C@@H](C(F)F)[C@@H](OC(C)=O)[C@@H](OC(C)=O)[C@@H]1OC(C)=O` has an inhibition of growth at 250 µM (P388 [6]) of 89%.

`OC1O[C@@H](CI)[C@@H](O)[C@@H](O)[C@@H]1O` (stereo not given in full) gave an inhibition of growth at 1000 µM (P388 [1]) of 91%, an inhibition of growth at 500 µM (P388 [2]) of 71% and an inhibition of growth at 100 µM (P388 [3]) of 44%. The inhibition (P388 [4]) was “inactive”.
